Measured values taken from article PMC3431965 (The Journal of organic chemistry, 2012).
Changes are numbered by the printed parent chain.

How the values were obtained:
[1] = biological target: T1, ceramide-specific glucosyltransferase (Mus musculus, UniProt O88693); test: Ceramide-specific glucosyltransferase assay, mouse testicular microsomes; format: biochemical, C57BL/6 mouse; details: for ceramide-specific glucosyltransferase IC50 (C57BL/6, mouse): mouse testicular microsomes, n.i. = no inhibition at 1000 µM concentration
T1 sequence (O88693 1-394): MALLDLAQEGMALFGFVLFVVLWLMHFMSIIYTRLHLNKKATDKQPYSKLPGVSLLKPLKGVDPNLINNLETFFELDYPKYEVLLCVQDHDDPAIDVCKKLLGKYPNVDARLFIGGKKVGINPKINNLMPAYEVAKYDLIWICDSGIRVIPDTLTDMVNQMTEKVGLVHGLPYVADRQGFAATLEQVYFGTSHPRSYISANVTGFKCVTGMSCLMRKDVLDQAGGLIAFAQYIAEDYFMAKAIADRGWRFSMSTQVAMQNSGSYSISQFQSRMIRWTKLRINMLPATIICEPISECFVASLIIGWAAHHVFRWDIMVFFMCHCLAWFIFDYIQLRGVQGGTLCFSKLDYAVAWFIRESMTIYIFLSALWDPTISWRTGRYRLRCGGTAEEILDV

[2] = biological target: T2, ceramide-specific glucosyltransferase (Rattus norvegicus, UniProt Q9R0E0); test: Ceramide-specific glucosyltransferase assay, rat testicular microsomes; format: biochemical, Long Evans (LE) rat; details: for ceramide-specific glucosyltransferase IC50 (LE rat): rat testicular microsomes, n.i. = no inhibition at 1000 µM concentration
T2 sequence (Q9R0E0 1-394): T1 sequence (O88693 1-394) with D96E, K164R, R249K, T377A

[3] = biological target: T3, testicular β-glucosidase 2 (Rattus norvegicus, UniProt Q5M868); test: Testicular glucosidase assay; format: biochemical, Long Evans (LE) rat; details: for β-glucosidase 2 IC50 (LE rat): rat testicular microsomes, n.i. = no inhibition at 1000 µM concentration
T3 sequence (Q5M868 1-912): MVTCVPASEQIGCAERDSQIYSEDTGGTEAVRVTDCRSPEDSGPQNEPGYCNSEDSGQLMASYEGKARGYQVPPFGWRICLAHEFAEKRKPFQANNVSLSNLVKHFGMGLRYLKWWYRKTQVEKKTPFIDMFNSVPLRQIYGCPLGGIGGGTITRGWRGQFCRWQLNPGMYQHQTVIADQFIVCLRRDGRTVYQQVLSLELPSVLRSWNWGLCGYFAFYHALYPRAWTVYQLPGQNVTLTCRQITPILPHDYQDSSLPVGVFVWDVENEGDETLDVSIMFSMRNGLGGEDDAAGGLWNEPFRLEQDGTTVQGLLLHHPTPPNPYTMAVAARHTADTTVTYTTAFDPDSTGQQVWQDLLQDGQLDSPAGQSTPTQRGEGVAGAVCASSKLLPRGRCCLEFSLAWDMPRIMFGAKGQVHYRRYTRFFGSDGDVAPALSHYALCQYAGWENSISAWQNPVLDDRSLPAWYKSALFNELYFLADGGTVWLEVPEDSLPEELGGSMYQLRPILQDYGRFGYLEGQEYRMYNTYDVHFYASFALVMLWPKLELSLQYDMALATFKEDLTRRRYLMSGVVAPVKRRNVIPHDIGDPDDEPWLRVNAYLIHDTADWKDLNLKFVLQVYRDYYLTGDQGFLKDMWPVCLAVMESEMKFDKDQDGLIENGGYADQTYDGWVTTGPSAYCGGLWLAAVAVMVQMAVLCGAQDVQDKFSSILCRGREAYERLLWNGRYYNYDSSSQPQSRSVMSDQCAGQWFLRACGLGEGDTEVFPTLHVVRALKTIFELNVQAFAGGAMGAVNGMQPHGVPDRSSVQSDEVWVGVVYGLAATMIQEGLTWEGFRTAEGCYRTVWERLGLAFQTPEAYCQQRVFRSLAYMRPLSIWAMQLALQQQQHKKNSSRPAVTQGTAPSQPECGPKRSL

[4] = system: α-glucosidase (Saccharomyces cerevisiae); test: Glycosidase inhibition assay, α-glucosidase; format: biochemical; details: substrate at Km; for α-Glc % Ra (% remaining activity at 100 µM): 100 µM compound
β-glucosidase (almond) = test: Glycosidase inhibition assay, β-glucosidase; format: biochemical; details: substrate at Km; for β-Glc % Ra (% remaining activity at 100 µM): 100 µM compound; for IC50: read-out: β-Glc IC50
How it was run: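 Enzyme is added last; incubation is 4–5 min at room temperature, then 0.2 M sodium borate (pH 9.8) quenches. Absorbance at 405 nm gives % remaining activity at 100 µM compound. IC50 comes from non-linear fitting of relative activity versus concentration to a Hill-slope equation.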

[5] = biological target: α-galactosidase (green coffee beans) (Coffea arabica, UniProt Q42656); test: biochemical; details: for remaining activity at 100 µM: read-out: α-Gal % Ra (% remaining activity at 100 µM)
[6] = biological target: β-galactosidase (Escherichia coli) (Escherichia coli, UniProt P00722); test: biochemical; details: for remaining activity at 100 µM: read-out: β-Gal % Ra (% remaining activity at 100 µM)
[7] = biological target: T4, α-mannosidase (jack bean) (Canavalia ensiformis, UniProt C0HJB3); test: Glycosidase inhibition assay, α-mannosidase; format: biochemical; details: for remaining activity at 100 µM: read-out: α-Man % Ra (% remaining activity at 100 µM)
T4 sequence (C0HJB3 1-562 limits assumed): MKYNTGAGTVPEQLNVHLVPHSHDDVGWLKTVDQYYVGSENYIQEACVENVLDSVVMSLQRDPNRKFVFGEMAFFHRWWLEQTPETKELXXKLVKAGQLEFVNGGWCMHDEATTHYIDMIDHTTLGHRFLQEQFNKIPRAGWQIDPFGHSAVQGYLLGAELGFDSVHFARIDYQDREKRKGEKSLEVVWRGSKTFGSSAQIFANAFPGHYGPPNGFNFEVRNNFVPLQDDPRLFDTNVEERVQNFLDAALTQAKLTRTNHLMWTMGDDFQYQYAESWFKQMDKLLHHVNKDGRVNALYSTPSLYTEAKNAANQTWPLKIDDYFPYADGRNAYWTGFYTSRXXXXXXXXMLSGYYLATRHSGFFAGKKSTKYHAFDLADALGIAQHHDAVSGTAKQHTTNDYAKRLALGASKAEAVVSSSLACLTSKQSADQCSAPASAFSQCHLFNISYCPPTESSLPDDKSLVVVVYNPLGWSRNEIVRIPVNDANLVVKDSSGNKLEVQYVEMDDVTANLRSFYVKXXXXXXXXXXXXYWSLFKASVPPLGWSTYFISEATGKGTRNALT
T4 sequence (C0HJB3 563-981 partner limits assumed): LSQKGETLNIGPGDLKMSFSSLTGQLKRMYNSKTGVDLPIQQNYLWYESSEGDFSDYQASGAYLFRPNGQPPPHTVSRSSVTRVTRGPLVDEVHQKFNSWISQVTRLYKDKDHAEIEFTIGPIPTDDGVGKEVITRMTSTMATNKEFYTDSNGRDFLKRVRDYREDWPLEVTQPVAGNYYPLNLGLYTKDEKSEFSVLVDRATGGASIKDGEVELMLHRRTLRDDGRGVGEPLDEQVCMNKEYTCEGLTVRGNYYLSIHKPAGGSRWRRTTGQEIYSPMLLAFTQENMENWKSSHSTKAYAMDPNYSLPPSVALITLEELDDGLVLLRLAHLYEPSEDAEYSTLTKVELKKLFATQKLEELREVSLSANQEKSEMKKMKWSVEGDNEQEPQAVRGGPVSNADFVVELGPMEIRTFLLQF
How it was run: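 Enzyme starts the reaction with test compound at 100 µM. After 4–5 min at room temperature, 0.2 M sodium borate (pH 9.8) quenches it. Absorbance is read at 405 nm and reported as % remaining activity.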

[8] = system: β-mannosidase (Roman snail); test: Glycosidase inhibition assay, β-mannosidase; format: biochemical; details: 100 µM compound; substrate at Km
How it was run: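 Test compound is at 100 µM. Enzyme addition starts the reaction, which runs 4–5 min at room temperature before quenching with 0.2 M sodium borate (pH 9.8). Absorbance is read at 405 nm and given as % remaining activity.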

spermatogenesis = details: C57B1/6J-related mouse strains; cited from earlier work
human spermatogenesis = details: cited from earlier work
[9] = 100 µM compound, substrate at Km

β-galactosidase (Escherichia coli), sequence (P00722 2-1024): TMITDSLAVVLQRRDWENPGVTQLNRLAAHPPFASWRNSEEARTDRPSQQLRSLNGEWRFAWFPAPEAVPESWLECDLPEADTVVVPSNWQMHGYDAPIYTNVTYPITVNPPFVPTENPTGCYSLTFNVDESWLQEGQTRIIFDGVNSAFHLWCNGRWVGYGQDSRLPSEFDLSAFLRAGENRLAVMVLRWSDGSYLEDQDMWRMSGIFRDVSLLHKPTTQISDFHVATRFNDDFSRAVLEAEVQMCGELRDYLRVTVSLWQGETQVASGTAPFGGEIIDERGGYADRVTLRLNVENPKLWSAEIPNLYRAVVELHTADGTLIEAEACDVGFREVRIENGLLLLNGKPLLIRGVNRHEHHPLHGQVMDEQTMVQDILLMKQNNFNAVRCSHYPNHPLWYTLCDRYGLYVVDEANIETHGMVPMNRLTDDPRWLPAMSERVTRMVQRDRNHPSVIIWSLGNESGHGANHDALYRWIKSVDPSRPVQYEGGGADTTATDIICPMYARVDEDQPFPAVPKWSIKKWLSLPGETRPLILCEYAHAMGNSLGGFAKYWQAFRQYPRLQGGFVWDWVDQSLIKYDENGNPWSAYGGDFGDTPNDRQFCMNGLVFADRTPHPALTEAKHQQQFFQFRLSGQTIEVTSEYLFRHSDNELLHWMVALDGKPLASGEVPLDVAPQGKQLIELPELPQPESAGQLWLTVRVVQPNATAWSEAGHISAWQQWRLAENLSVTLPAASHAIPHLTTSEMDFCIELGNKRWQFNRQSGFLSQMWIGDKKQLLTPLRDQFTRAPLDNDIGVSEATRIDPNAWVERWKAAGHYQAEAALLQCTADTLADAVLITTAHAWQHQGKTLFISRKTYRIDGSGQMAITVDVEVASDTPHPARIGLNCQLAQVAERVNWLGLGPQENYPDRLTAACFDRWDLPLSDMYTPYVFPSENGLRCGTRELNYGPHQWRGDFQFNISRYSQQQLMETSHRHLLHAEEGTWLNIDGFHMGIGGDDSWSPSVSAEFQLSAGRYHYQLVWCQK
α-galactosidase (green coffee beans), sequence (Q42656 16-378): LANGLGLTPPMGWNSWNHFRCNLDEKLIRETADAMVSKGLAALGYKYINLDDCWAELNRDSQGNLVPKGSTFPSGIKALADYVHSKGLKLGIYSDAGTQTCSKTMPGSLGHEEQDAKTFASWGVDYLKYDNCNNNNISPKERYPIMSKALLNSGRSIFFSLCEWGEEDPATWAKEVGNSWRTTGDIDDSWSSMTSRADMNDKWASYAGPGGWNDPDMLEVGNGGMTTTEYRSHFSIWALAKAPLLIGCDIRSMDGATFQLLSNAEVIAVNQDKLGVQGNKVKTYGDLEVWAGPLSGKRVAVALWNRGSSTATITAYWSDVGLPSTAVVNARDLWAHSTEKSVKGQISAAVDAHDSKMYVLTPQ

IC50 ([4]; read-out: α-Glc IC50) [µM]	SMILES	ceramide-specific glucosyltransferase IC50 (C57BL/6, mouse) [1]	ceramide-specific glucosyltransferase IC50 (LE rat) [2]	β-glucosidase 2 IC50 (LE rat) [3]	α-Glc % Ra (% remaining activity at 100 µM) [4] [%]	β-Glc % Ra (% remaining activity at 100 µM) (β-glucosidase (almond)) [%]	IC50 (β-glucosidase (almond)) [µM]	remaining activity at 100 µM [5] [%]	remaining activity at 100 µM [6] [%]	remaining activity at 100 µM [7] [%]	β-Man % Ra (% remaining activity at 100 µM) [8] [%]	IC50 [3] [µM]	α-Gal % Ra (% remaining activity at 100 µM) [5, 9] [%]	β-Gal % Ra (% remaining activity at 100 µM) [6, 9] [%]	α-Man % Ra (% remaining activity at 100 µM) [7, 9] [%]	IC50 [1] [µM]	IC50 [2] [µM]	effect on spermatogenesis (spermatogenesis)	effects on human spermatogenesis (human spermatogenesis)
	CCCCN1CCC[C@@H](O)[C@H](O)[C@@H](O)C1 [Compound 1, (3S,4S,5R)-1-Butylazocane-3,4,5-triol]	n.i.	n.i.	did not show inhibitory activity and n.i.	93	37	87	100	98	100	100								
	CCCCCCCCCN1CCC[C@@H](O)[C@H](O)[C@@H](O)C1 [Compound 2, (3S,4S,5R)-1-Nonylazocane-3,4,5-triol]	n.i.	n.i.		84	43	92	100	92	100	93	803							
	CCCCCCCCCN1C/C=C\[C@@H](O)[C@H](O)[C@@H](O)C1 [Compound 4, (3S,4S,5R,Z)-1-Nonyl-1,2,3,4,5,8-hexahydroazocine-3,4,5-triol]	n.i.	n.i.		90	44		100	90	100	99	904							
	CCCCN1C[C@@H](O)[C@@H](O)[C@@H](O)[C@H](O)[C@@H](O)C1 [Compound 5, (3S,4R,5S,6R,7R)-1-Butylazocane-3,4,5,6,7-pentaol]	n.i.	n.i.	did not show inhibitory activity and n.i.	89	87					100		100	95	100				
	CCCCN1[C@H](CO)C(O)[C@H]1CO [Compound 22, ((2R,4R)-1-Butyl-3-hydroxyazetidine-2,4-diyl)dimethanol]				100	93		100	99	99	99	> 300				> 300	> 300		
	CCCCCCCCCN1[C@H](CO)C(O)[C@H]1CO [Compound 23, ((2R,4R)-3-Hydroxy-1-nonylazetidine-2,4-diyl)dimethanol]				100	95		99	88	100	115	> 300				> 300	> 300		
	CCCCN1[C@@H](CO)C(O)[C@@H]1CO [Compound 26, ((2S,4S)-1-Butyl-3-hydroxyazetidine-2,4-diyl)dimethanol]				90	82		98	96	98	95	> 300				> 300	> 300		
	CCCCCCCCCN1[C@@H](CO)C(O)[C@@H]1CO [Compound 27, ((2S,4S)-3-Hydroxy-1-nonyl-azetidine-2,4-diyl)dimethanol]				100	95		57	99	99	106	70				> 300	> 300		
1030	CCCCN1C[C@H](O)[C@@H](O)[C@H](O)[C@H]1CO [NB-DNJ, N-butyldeoxynojirimycin]																	active	no discernible effects
